Reference: the RNAGym collection of RNA variant scans (doi:10.1126/science.aae0568)
This sample holds only a part of the variants without activity.

B1: tRNA (parent)
chain: GUUCCGUUGGCGUAAUGGUAACGCGUCUCCCUCCUAAGGAGAAGACUGCGGGUUCGAGUCCCGUACGGAACG

Variants of: B1
Experiment: yeast fitness relative to wild type (ratio to wild type); higher = fitter; tRNA-Arg(CCU), competitive growth, 37 C, YPD
How it was run: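 The tRNA-Arg(CCU) gene variants were made by chemical synthesis with a 3% per-site mutation rate at 69 sites and inserted at the native genomic locus of Saccharomyces cerevisiae. After pooling, the strains were competed in YPD at 37°C for 24 hours in six parallel replicates. Gene amplicons from the start population and each end population were read by 100-nucleotide paired-end sequencing, and Darwinian fitness relative to wild type was taken from genotype frequency changes. Genotypes needed ≥ 100 starting reads, and estimates < 0.5 were set to 0.5.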

**Q.** With GUUCCGUUGGCGUAAUGGUAACGCGUCUCCCUCCUAAGGAGAUGACUGCGGGUACGAGUCCCGUACGGAGCG [A43U U54A A70G] as the variant, how does the yeast fitness read?
**A.** ≤ 0.5

**Q.** With GUUCCGUUGGCGUAAUGGUAACGCGUCUCCCUCCUAAGGAGAUGACUGCGGGUUCGAGACACGUACGGAACG [A43U U59A C61A] as the variant, how does the yeast fitness read?
**A.** 0.629

**Q.** With GUUCCGUUGGCGUAAUGGUAACGCGUCUCCCUCCUAAGGAGAUGACUGCGGGUUCGAGGCCCGUACGGAACG [A43U U59G] as the variant, how does the yeast fitness read?
**A.** 0.81

**Q.** For GUUCCGUUGGCGUAAUGGUAACGCGUCUCCCUCCUAAGGAGAUGACUGCGGGUUCGAGUCCCGGACGGAACG [A43U U64G], which yeast fitness is on record?
**A.** 0.7

**Q.** With GUUCCGUUGGCGUAAUGGUAACGCGUCUCCCUCCUAAGGAGAUGACUGCGGGUUCGAGUCCCGGACAGAACG [A43U U64G G67A] as the variant, how does the yeast fitness read?
**A.** ≤ 0.5

**Q.** Which yeast fitness does the source give for GUUCCGUUGGCGUAAUGGUAACGCGUCUCCCUCCUAAGGAGAAACCUGGGGGUUCGAGUCCCGUACGGAACG [G44A A45C C49G] here?
**A.** 0.983

**Q.** Which yeast fitness does the source give for GUUCCGUUGGCGUAAUGGUAACGCGUCUCCCUCCUAAGGAGAAACCUGGGGGUUCGAGUCCCGUACGGCACG [G44A A45C C49G A69C] here?
**A.** 0.698

**Q.** For GUUCCGUUGGCGUAAUGGUAACGCGUCUCCCUCCUAAGGAGAAACCUGCGAGUUCGAGUCCCGUACGGAACG [G44A A45C G51A], which yeast fitness is on record?
**A.** ≤ 0.5

**Q.** With GUUCCGUUGGCGUAAUGGUAACGCGUCUCCCUCCUAAGGAGAAACCUGCGGGAUAGAGCCCUGUACGGAACG [G44A A45C U53A C55A U59C C62U] as the variant, how does the yeast fitness read?
**A.** ≤ 0.5

**Q.** With GUUCCGUUGGCGUAAUGGUAACGCGUCUCCCUCCUAAGGAGAAAUCUGCGGGUUCGAGUCCGGUACGGAACG [G44A A45U C62G] as the variant, how does the yeast fitness read?
**A.** ≤ 0.5

**Q.** For GUUCCGUUGGCGUAAUGGUAACGCGUCUCCCUCCUAAGGAGAAAACUGCGGGUUCGCGUCCCGUACGGAACG [G44A A57C], which yeast fitness is on record?
**A.** 0.654

**Q.** For GUUCCGUUGGCGUAAUGGUAACGCGUCUCCCUCCUAAGGAGAAAACUGCGGGUUCGAGUCCCGUGCGGAACG [G44A A65G], which yeast fitness is on record?
**A.** 1

**Q.** For GUUCCGUUGGCGUAAUGGUAACGCGUCUCCCUCCUAAGGAGAAAACUGCGGGUUCGAGUCCCGUACGGCACG [G44A A69C], which yeast fitness is on record?
**A.** 0.988

**Q.** Which yeast fitness does the source give for GUUCCGUUGGCGUAAUGGUAACGCGUCUCCCUCCUAAGGAGAAAACUGCGGGUUCGAGUCCCGUACGGACCG [G44A A70C] here?
**A.** 0.837

**Q.** With GUUCCGUUGGCGUAAUGGUAACGCGUCUCCCUCCUAAGGAGAAAACUGCGGGUUCGAGUCCCGUACGGAGCG [G44A A70G] as the variant, how does the yeast fitness read?
**A.** 0.919

**Q.** Which yeast fitness does the source give for GUUCCGUUGGCGUAAUGGUAACGCGUCUCCCUCCUAAGGAGAAAACUGCGGGUUCGAGUCCCGUACGGAUCG [G44A A70U] here?
**A.** 1.03

**Q.** For GUUCCGUUGGCGUAAUGGUAACGCGUCUCCCUCCUAAGGAGAAAAAUGCGGAUUCGAGUCCCGUAUGGAACG [G44A C46A G52A C66U], which yeast fitness is on record?
**A.** 0.62

**Q.** For GUUCCGUUGGCGUAAUGGUAACGCGUCUCCCUCCUAAGGAGAAAAGUGCCGGAUCGAGUCCCGUACGGAACG [G44A C46G G50C U53A], which yeast fitness is on record?
**A.** ≤ 0.5

**Q.** Which yeast fitness does the source give for GUUCCGUUGGCGUAAUGGUAACGCGUCUCCCUCCUAAGGAGAAAAUUGCGGGUUCGAGUCCCGUACGGAACG [G44A C46U] here?
**A.** 0.981

**Q.** With GUUCCGUUGGCGUAAUGGUAACGCGUCUCCCUCCUAAGGAGAAAAUUGCGGGUUCGAGUCCCGUACGGACCG [G44A C46U A70C] as the variant, how does the yeast fitness read?
**A.** 0.809

**Q.** Which yeast fitness does the source give for GUUCCGUUGGCGUAAUGGUAACGCGUCUCCCUCCUAAGGAGAAAAUUGCGGGUUCGACUCCCGUACGGAACG [G44A C46U G58C] here?
**A.** 1.08

**Q.** For GUUCCGUUGGCGUAAUGGUAACGCGUCUCCCUCCUAAGGAGAAAACUGAGGGUUCGAGUCCCGUACGGAACG [G44A C49A], which yeast fitness is on record?
**A.** 0.635

**Q.** For GUUCCGUUGGCGUAAUGGUAACGCGUCUCCCUCCUAAGGAGAAAACUGUGGGUUCGAGUCCCGUACGGAACG [G44A C49U], which yeast fitness is on record?
**A.** 1.04

**Q.** Which yeast fitness does the source give for GUUCCGUUGGCGUAAUGGUAACGCGUCUCCCUCCUAAGGAGAAAACUGUGGGUUCGAGUCCCGUACGGCACG [G44A C49U A69C] here?
**A.** 0.752

**Q.** For GUUCCGUUGGCGUAAUGGUAACGCGUCUCCCUCCUAAGGAGAAAACUGCGGGUUAGAGUCCCGUACGGAACG [G44A C55A], which yeast fitness is on record?
**A.** 0.658

**Q.** Which yeast fitness does the source give for GUUCCGUUGGCGUAAUGGUAACGCGUCUCCCUCCUAAGGAGAAAACUGCGGGUUAGAGUCCCGUACGGCACG [G44A C55A A69C] here?
**A.** ≤ 0.5

**Q.** For GUUCCGUUGGCGUAAUGGUAACGCGUCUCCCUCCUAAGGAGAAAACUGCGGGUUGGAGUCCCCUACGGAACG [G44A C55G G63C], which yeast fitness is on record?
**A.** ≤ 0.5

**Q.** Which yeast fitness does the source give for GUUCCGUUGGCGUAAUGGUAACGCGUCUCCCUCCUAAGGAGAAAACUGCGGGUUUGAGUCCCGUACGGAACG [G44A C55U] here?
**A.** 0.776

**Q.** Which yeast fitness does the source give for GUUCCGUUGGCGUAAUGGUAACGCGUCUCCCUCCUAAGGAGAAAACUGCGGGUUCGAGUACCGUACGGAACG [G44A C60A] here?
**A.** 0.585

**Q.** Which yeast fitness does the source give for GUUCCGUUGGCGUAAUGGUAACGCGUCUCCCUCCUAAGGAGAAAACUGCGGGUUCGAGUGCCGCACGGAACG [G44A C60G U64C] here?
**A.** ≤ 0.5

**Q.** For GUUCCGUUGGCGUAAUGGUAACGCGUCUCCCUCCUAAGGAGAAAACUGCGGGUUCGAGUUCCGUACGGAACG [G44A C60U], which yeast fitness is on record?
**A.** 0.798

**Q.** For GUUCCGUUGGCGUAAUGGUAACGCGUCUCCCUCCUAAGGAGAAAACUGCGGGUUCGAGUUCCGUACCGAACG [G44A C60U G67C], which yeast fitness is on record?
**A.** 0.545

**Q.** With GUUCCGUUGGCGUAAUGGUAACGCGUCUCCCUCCUAAGGAGAAAACUGCGGGUUCGAGUCUCGUACGGAACG [G44A C61U] as the variant, how does the yeast fitness read?
**A.** 1.04

**Q.** Which yeast fitness does the source give for GUUCCGUUGGCGUAAUGGUAACGCGUCUCCCUCCUAAGGAGAAAACUGCGGGUUCGAGUCCGGUACGGAACG [G44A C62G] here?
**A.** 0.668

**Q.** For GUUCCGUUGGCGUAAUGGUAACGCGUCUCCCUCCUAAGGAGAAAACUGCGGGUUCGAGUCCUGUACGGAACG [G44A C62U], which yeast fitness is on record?
**A.** 0.874

**Q.** With GUUCCGUUGGCGUAAUGGUAACGCGUCUCCCUCCUAAGGAGAAAACUGCGGGUUCGAGUCCCGUAUGGAACG [G44A C66U] as the variant, how does the yeast fitness read?
**A.** 0.86

**Q.** For GUUCCGUUGGCGUAAUGGUAACGCGUCUCCCUCCUAAGGAGAAAACUACGGGUUCGAGUCCCGUACGGAACG [G44A G48A], which yeast fitness is on record?
**A.** 0.96
